The results in this text go back to ChEMBL document CHEMBL1124260, “Synthesis and antitumor activity of quaternary ellipticine glycosides, a series of novel and highly active antitumor agents” (1988).

For experiment [1], the system named is Mus musculus. Kind of experiment: Number of survivors out of 6 ip implanted L1210 leukemia mouse tested after 80 days at 10 mg/kg. Particulars: route intraperitoneal. Format: functional. The essentials: (§1)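 Female BDF1 mice implanted ip with ascitic fluid holding 10^5 L1210 cells. Saline-dissolved drug given ip daily on days 1-5, starting 24 h after implant. Six mice per dose group, followed 80 days. Survivors/total counted at day 80; ILS % from mean survival time vs controls.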

Experiment [2] relates to Mus musculus. Nature of the experiment: Antitumor activity against ip implanted L1210 leukemia in mouse after ip administration of 20 mg/kg for 5 days expressed as increase in mean life span. The format is functional. The following applies: 120 h, route intraperitoneal. In outline:
(§2)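 Drug was dissolved in 0.9% NaCl, diluted just before use and given ip once daily for 5 consecutive days, starting 24 h after transplant. ILS % = mean survival time of treated vs control mice, observed for 80 days.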

The test system of experiment [3] is Mus musculus. Nature of the experiment: Number of survivors out of 6 ip implanted L1210 leukemia mouse tested after 80 days at 20 mg/kg. The format is functional. Particulars: route intraperitoneal. The essentials:
as §1

Experiment [4] concerns Mus musculus. Nature of the experiment: Antitumor activity against ip implanted L1210 leukemia in mouse after ip administration of 10 mg/kg for 5 days expressed as increase in mean life span. Format: functional. Particulars: Mus musculus, L1210, ip, 120 h, route intraperitoneal. The essentials:
as §2

Experiment [5] has as its system Mus musculus. Kind of experiment: Number of survivors out of 6 ip implanted L1210 leukemia mouse tested after 80 days at 40 mg/kg. The format is functional. The following applies: route intraperitoneal. In outline:
as §1

The test system of experiment [6] is Mus musculus. Nature of the experiment: Antitumor activity against ip implanted L1210 leukemia in mouse after ip administration of 40 mg/kg for 5 days expressed as increase in mean life span. Format: functional. Particulars: 120 h, route intraperitoneal. In outline:
as §2

The test system of experiment [7] is Mus musculus. Nature of the experiment: Inhibition of sc implanted syngeneic colon 38 carcinoma by ip administration at 40 mg/kg on 1, 3, 5, 7, 9 days measured as inhibition ratio. Format: functional. Particulars: route subcutaneous. In outline:
(§3)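 Tumor homogenate (70 mg) implanted into the axillary region of female BDF1 mice. Drug dissolved in 0.9% NaCl and diluted with saline just before use, then given ip on days 1, 3, 5, 7 and 9. Tumor length and width were measured by caliper on day 20 after inoculation and converted to estimated weight. Result reported as treated vs control tumor weight, T/C %.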

The test system of experiment [8] is Mus musculus. Kind of experiment: Number of survivors out of 6 ip implanted P388 leukemia in mouse after ip administration of 10 mg/kg after 80 days. The following applies: route intraperitoneal. Format: functional. The essentials:
(§4)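 P388 leukemia, 10^6 ascitic cells implanted ip in female BDF1 mice. Drug in saline given ip for 5 consecutive days from 24 h after transplant. Groups of six per dose level. Survivors/total recorded at the 80-day end of observation; ILS % from treated/control mean survival time.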

For experiment [9], the system named is Mus musculus. Kind of experiment: Number of survivors out of 6 ip implanted L1210 leukemia mouse, tested after 80 days at 30 mg/kg. Format: functional. The following applies: route intraperitoneal. In outline:
as §1

The test system of experiment [10] is Mus musculus. Kind of experiment: Effect on ip implanted syngeneic B16 melanoma by ip administration of 20 mg/kg for 9 days measured as increase in mean life span. Particulars: 216 h.
Experiment [11] concerns Mus musculus. Nature of the experiment: Number of survivors out of 6 ip implanted P388 leukemia in mouse after ip administration of 20 mg/kg after 80 days. Particulars: route intraperitoneal. Format: functional. The essentials: as §4
The subject of experiment [12] is Mus musculus. Nature of the experiment: Antitumor activity against ip implanted P388 leukemia in mouse after ip administration of 40 mg/kg for 5 days expressed as increase in mean life span. Particulars: 120 h, route intraperitoneal. The format is functional. In outline:
(§5)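 Saline-dissolved drug was given ip daily for 5 consecutive days, beginning 24 h post-transplant. ILS % was calculated from treated vs control mean survival time over an 80-day observation period.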

The subject of experiment [13] is Mus musculus. Nature of the experiment: Number of survivors out of 6 ip implanted L1210 leukemia in mouse after ip administration of 40 mg/kg after 80 days. The following applies: route intraperitoneal. The format is functional. The essentials: as §1
Experiment [14] relates to Mus musculus. Nature of the experiment: Number of survivors out of 6 ip implanted L1210 leukemia in mouse after ip administration of 20 mg/kg after 80 days. The format is functional. The following applies: route intraperitoneal. In outline:
as §1

Experiment [15] deals with Mus musculus. Kind of experiment: Inhibition of sc implanted syngeneic colon 38 carcinoma by ip administration at 20 mg/kg on 1, 3, 5, 7, 9 days measured as inhibition ratio. The format is functional. Particulars: route subcutaneous. In outline: as §3
The test system of experiment [16] is Mus musculus. Nature of the experiment: Inhibition of sc implanted syngeneic colon 38 carcinoma by ip administration at 30 mg/kg on 1, 3, 5, 7, 9 days measured as inhibition ratio. The format is functional. The following applies: route intraperitoneal. The essentials: as §3
For experiment [17], the system named is Mus musculus. Nature of the experiment: Antitumor activity against ip implanted P388 leukemia in mouse after ip administration of 10 mg/kg for 5 days expressed as increase in mean life span. The format is functional. Particulars: 120 h, route intraperitoneal. The essentials:
as §5

Experiment [18] has as its system Mus musculus. Kind of experiment: Effect on ip implanted syngeneic B16 melanoma by ip administration for 9 days at 5 mg/kg was measured as increase in mean life span. Particulars: 216 h.
The subject of experiment [19] is Mus musculus. Kind of experiment: Antitumor activity against ip implanted P388 leukemia in mouse after ip administration of 20 mg/kg for 5 days expressed as increase in mean life span. The following applies: 120 h, route intraperitoneal. Format: functional. The essentials:
as §5

Experiment [20] deals with Mus musculus. Nature of the experiment: Antitumor activity against ip implanted L1210 leukemia in mouse after ip administration of 1.25 mg/kg for 5 days expressed as increase in mean life span. The format is functional. The following applies: 120 h, route intraperitoneal. The essentials: as §2
Experiment [21] relates to Mus musculus. Nature of the experiment: Antitumor activity against ip implanted L1210 leukemia in mouse after ip administration of 5 mg/kg for 5 days expressed as increase in mean life span. The format is functional. The following applies: Mus musculus, L1210, ip, 120 h, route intraperitoneal. In outline:
as §2

Experiment [22] relates to Mus musculus. Nature of the experiment: Number of survivors out of 6 ip implanted P388 leukemia in mouse after ip administration of 5 mg/kg after 80 days. The format is functional. The following applies: route intraperitoneal. The essentials:
as §4

Experiment [23] deals with Mus musculus. Nature of the experiment: Antitumor activity against ip implanted P388 leukemia in mouse after ip administration of 5 mg/kg for 5 days expressed as increase in mean life span. Format: functional. Particulars: 120 h, route intraperitoneal. The essentials: as §5
Experiment [24] relates to Mus musculus. Kind of experiment: Number of survivors out of 6 ip implanted P388 leukemia in mouse after ip administration of 40 mg/kg after 80 days. The following applies: route intraperitoneal. Format: functional. In outline: as §4
In experiment [25] the test system is Mus musculus. Nature of the experiment: Antitumor activity against ip implanted L1210 leukemia in mouse after ip administration of 30 mg/kg for 5 days expressed as increase in mean life span. Format: functional. The following applies: Mus musculus, L1210, ip, 120 h, route intraperitoneal. In outline:
as §2

Experiment [26] has as its system Mus musculus. Nature of the experiment: Number of survivors out of 6 ip implanted L1210 leukemia in mouse after ip administration of 10 mg/kg after 80 days. The format is functional. Particulars: route intraperitoneal. In outline:
as §1

Experiment [27] has as its system Mus musculus. Kind of experiment: Antitumor activity against ip implanted P388 leukemia in mouse after ip administration of 1.25 mg/kg for 5 days expressed as increase in mean life span. The following applies: 120 h, route intraperitoneal. Format: functional. The essentials: as §5
In experiment [28] the test system is Mus musculus. Kind of experiment: Effect on ip implanted syngeneic B16 melanoma by ip administration for 9 days at 10 mg/kg was measured as increase in mean life span. The following applies: 216 h.

Turning to `Cc1c2cc[n+]([C@H]3O[C@H](CO)[C@@H](O)[C@@H]3O)cc2c(C)c2c1[nH]c1ccc(O)cc12.[Br-]`, the Cures in [1] is 2; in experiment [3] it was 0. The ILS (commonly the gain in survival time of treated over control animals, in per cent) at 20 mg/kg in experiment [2] turned out to be 91%. For the same compound, the ILS at 10 mg/kg in experiment [4] is more than 379%.

Consider `Cc1c2cc[n+]([C@H]3O[C@@H](C)[C@H](O)[C@@H](O)[C@H]3O)cc2c(C)c2c1[nH]c1ccc(O)cc12.[Br-]`, for which, in [5], the Cures turned out to be 0. In [6], the ILS at 40 mg/kg stood at 78%.

Compound `Cc1c2cc[n+](C3O[C@@H](C)[C@H](O)[C@@H](O)[C@H]3O)cc2c(C)c2c1[nH]c1ccccc12.[Br-]` (some centres not stated) had a Cures in [5] of 0. In experiment [6], this compound showed an ILS at 40 mg/kg of 40%.

`Cc1c2cc[n+]([C@H]3OC[C@@H](O)[C@@H](O)[C@@H]3O)cc2c(C)c2c1[nH]c1ccc(O)cc12.[Br-]`: the ILS at 20 mg/kg in [2] is more than 606%. In addition, the Cures in [3] is reported as 3.

With `Cc1c2cc[n+]([C@@H]3OC[C@@H](O)[C@H](O)[C@@H]3O)cc2c(C)c2c1[nH]c1ccc(O)cc12.[Cl-]`, the T/C (usually the result in the treated group divided by that in the control group, in per cent) is 5% in experiment [7], 37% in [15] and 18% in [16]. Moreover, the Cures in experiment [8] amounted to 2; in [9] it was 5; in experiment [11] it was 4; in experiment [13], 4; in [14] it was 1; in [22], 1. The Cures is 4 in experiment [24] and 1 in experiment [26]. Also, the ILS at 20 mg/kg in [10] is 87%; in [2], more than 249%; in experiment [19], more than 585%. In addition, the increase in life span (ILS) at 40 mg/kg in experiment [12] was more than 526%; in [6], more than 668%. Also, the increase in lifespan (ILS) at 10 mg/kg in [17] is more than 369%; in experiment [4], more than 238%; in experiment [28], 61%. The results for the ILS at 5 mg/kg in experiment [18], in experiment [21] and in [23] were 41%, 68% and more than 212%, respectively. For the same compound, the increase in life span (ILS) at 1.25 mg/kg in experiment [20] was 46%; in experiment [27] it was 87%. The compound also showed an ILS at 30 mg/kg in [25] of more than 786%.

Regarding `Cc1c2cc[n+](C3OC(CO)C(O)C(O)C3O)cc2c(C)c2c1[nH]c1ccccc12.[Br-]` (configuration not stated), the Cures in experiment [5] is recorded as 0. This compound showed an ILS at 40 mg/kg in [6] of 39%.
